Experimental data as given in ChEMBL document CHEMBL3120107, “Cytotoxic cardiac glycosides and coumarins from Antiaris toxicaria” (2014).
In brackets after ≈: the same amount, converted by molar mass.

How the values were obtained:
[1] = system: 1A9; experiment: Cytotoxicity against human 1A9 cells assessed as growth inhibition after 72 hrs by SRB assay; assay type: functional; details: Homo sapiens, 1A9, 72 h; read-out: ED50 (the source's name)
Summary of the method: (§1)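 Sulforhodamine B assay run by NCI-validated procedure. Cells grown at 37 °C under humidified 5% CO2 in RPMI-1640 with 25 mM HEPES, […] (w/v) sodium bicarbonate, 10% (v/v) FBS and 100 μg/mL kanamycin. Compounds came from DMSO stocks, with final DMSO ≤ 1% (v/v). Continuous exposure for 72 h. ED50 (μg/mL, 50% cell-number reduction) interpolated from dose-response data. Triplicate tests. Doxorubicin served as positive control.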

[2] = Cytotoxicity against human […] cells assessed as growth inhibition after 72 hrs by SRB assay; assay type: functional; details: Homo sapiens, HCT9, 72 h; read-out: ED50 (the source's name); summary of the method: as §1
[3] = Cytotoxicity against human KBVIN cells assessed as growth inhibition after 72 hrs by SRB assay; assay type: functional; details: Homo sapiens, KBVIN, 72 h; read-out: ED50 (the source's name); summary of the method: as §1
[4] = Cytotoxicity against human U87MG cells assessed as growth inhibition after 72 hrs by SRB assay; assay type: functional, U-87MG ATCC; details: Homo sapiens, U-87 MG, 72 h; read-out: ED50 (the source's name); summary of the method: as §1
[5] = system: A549; experiment: Cytotoxicity against human A549 cells assessed as growth inhibition after 72 hrs by SRB assay; assay type: functional; details: Homo sapiens, A549, 72 h; read-out: ED50 (the source's name); summary of the method: as §1
[6] = system: SK-MEL-2; experiment: Cytotoxicity against human SK-MEL-2 cells assessed as growth inhibition after 72 hrs by SRB assay; assay type: functional; details: Homo sapiens, SK-MEL-2, 72 h; read-out: ED50 (the source's name); summary of the method: as §1
[7] = system: PC-3; experiment: Cytotoxicity against human PC3 cells assessed as growth inhibition after 72 hrs by SRB assay; assay type: functional; details: Homo sapiens, PC-3, 72 h; read-out: ED50 (the source's name); summary of the method: as §1
[8] = system: CAKI-1; experiment: Cytotoxicity against human CAKI-1 cells assessed as growth inhibition after 72 hrs by SRB assay; assay type: functional; details: Homo sapiens, CAKI-1, 72 h; read-out: ED50 (the source's name); summary of the method: as §1
[9] = system: KB; experiment: Cytotoxicity against human KB cells assessed as growth inhibition after 72 hrs by SRB assay; assay type: functional; details: Homo sapiens, KB, 72 h; read-out: ED50 (the source's name); summary of the method: as §1
[10] = system: MCF7; experiment: Cytotoxicity against human MCF7 cells assessed as growth inhibition after 72 hrs by SRB assay; assay type: functional; details: Homo sapiens, MCF7, 72 h; read-out: ED50 (the source's name); summary of the method: as §1

## C[C@H]1O[C@H](O[C@H]2CC[C@]3(C=O)[C@H]4C[C@@H](O)[C@]5(C)[C@@H](C6=CC(=O)OC6)CC[C@]5(O)[C@@H]4CC[C@]3(O)C2)[C@H](O)[C@H](O)[C@@H]1O [ANTIALLOSIDE]
[1]
  EC50: 0.062 µg/mL (≈ 0.109 µM)
[2]
  EC50: 0.11 µg/mL (≈ 0.194 µM)
[3]
  EC50: 0.075 µg/mL (≈ 0.132 µM)
[4]
  EC50: 0.15 µg/mL (≈ 0.265 µM)
[5]
  EC50: 0.046 µg/mL (≈ 0.0812 µM)
[6]
  EC50: 0.12 µg/mL (≈ 0.212 µM)
[7]
  EC50: 0.085 µg/mL (≈ 0.15 µM)
[8]
  EC50: 0.068 µg/mL (≈ 0.12 µM)
[9]
  EC50: 0.065 µg/mL (≈ 0.115 µM)
[10]
  EC50: 0.12 µg/mL (≈ 0.212 µM)

## C[C@]12[C@H](O)C[C@H]3[C@@H](CC[C@]4(O)CCCC[C@]34C=O)[C@@]1(O)CC[C@@H]2C1=CC(=O)OC1 [ANTIARIGENIN]
[1]
  EC50: 0.12 µg/mL (≈ 0.297 µM)
[2]
  EC50: 4.5 µg/mL (≈ 11.1 µM)
[3]
  EC50: 5.1 µg/mL (≈ 12.6 µM)
[4]
  EC50: 4.6 µg/mL (≈ 11.4 µM)
[5]
  EC50: 0.59 µg/mL (≈ 1.46 µM)
[6]
  EC50: 0.41 µg/mL (≈ 1.01 µM)
[7]
  EC50: 1.2 µg/mL (≈ 2.97 µM)
[8]
  EC50: 1.3 µg/mL (≈ 3.21 µM)
[9]
  EC50: 5.3 µg/mL (≈ 13.1 µM)
[10]
  EC50: 1.3 µg/mL (≈ 3.21 µM)

## C[C@H]1O[C@@H](O[C@H]2CC[C@]3(C)[C@H]4CC[C@]5(C)[C@@H](C6=CC(=O)OC6)CC[C@]5(O)[C@@H]4CC[C@]3(O)C2)[C@H](O)[C@H](O)[C@H]1O [ANTIAROSIDE A]
[1]
  EC50: 0.02 µg/mL (≈ 0.0373 µM)
[2]
  EC50: 0.09 µg/mL (≈ 0.168 µM)
[3]
  EC50: 0.068 µg/mL (≈ 0.127 µM)
[4]
  EC50: 0.15 µg/mL (≈ 0.28 µM)
[5]
  EC50: 0.044 µg/mL (≈ 0.082 µM)
[6]
  EC50: 0.073 µg/mL (≈ 0.136 µM)
[7]
  EC50: 0.078 µg/mL (≈ 0.145 µM)
[8]
  EC50: 0.018 µg/mL (≈ 0.0335 µM)
[9]
  EC50: 0.0097 µg/mL (≈ 0.0181 µM)
[10]
  EC50: 0.063 µg/mL (≈ 0.117 µM)

## C[C@@H]1O[C@H](O[C@@H]2CC[C@]3(C=O)[C@H]4CC[C@]5(C)[C@@H](C6=CC(=O)OC6)CC[C@]5(O)[C@@H]4CC[C@]3(O)C2)[C@H](O)[C@H](O)[C@H]1O [ANTIAROSIDE C]
[1]
  EC50: 0.39 µg/mL (≈ 0.708 µM)
[2]
  EC50: 1.5 µg/mL (≈ 2.72 µM)
[3]
  EC50: 1.6 µg/mL (≈ 2.91 µM)
[4]
  EC50: 1.7 µg/mL (≈ 3.09 µM)
[5]
  EC50: 0.48 µg/mL (≈ 0.872 µM)
[6]
  EC50: 0.26 µg/mL (≈ 0.472 µM)
[7]
  EC50: 0.42 µg/mL (≈ 0.763 µM)
[8]
  EC50: 0.32 µg/mL (≈ 0.581 µM)
[9]
  EC50: 1.5 µg/mL (≈ 2.72 µM)
[10]
  EC50: 1.4 µg/mL (≈ 2.54 µM)

## C[C@@H]1O[C@@H](O[C@@H]2CC[C@@]3(CO)[C@H](CC[C@@H]4[C@@H]3CC[C@]3(C)[C@@H](C5=CC(=O)OC5)CC[C@]43O)C2)[C@H](O)[C@H](O)[C@H]1O[C@@H]1O[C@H](CO)[C@@H](O)[C@H](O)[C@H]1O [ANTIAROSIDE D]
[1]
  EC50: 0.74 µg/mL (≈ 1.06 µM)
[2]
  EC50: 1.9 µg/mL (≈ 2.72 µM)
[3]
  EC50: 1.9 µg/mL (≈ 2.72 µM)
[4]
  EC50: 4.2 µg/mL (≈ 6.01 µM)
[5]
  EC50: 0.38 µg/mL (≈ 0.544 µM)
[6]
  EC50: 0.31 µg/mL (≈ 0.444 µM)
[7]
  EC50: 0.53 µg/mL (≈ 0.758 µM)
[8]
  EC50: 0.93 µg/mL (≈ 1.33 µM)
[9]
  EC50: 1.7 µg/mL (≈ 2.43 µM)
[10]
  EC50: 1 µg/mL (≈ 1.43 µM)

## C[C@@H]1O[C@H](O[C@H]2CC[C@@]3(C(=O)O)[C@H](CC[C@@H]4[C@@H]3CC[C@]3(C)[C@@H](C5=CC(=O)OC5)CC[C@]43O)C2)[C@H](O)[C@H](O)[C@H]1O [ANTIAROSIDE E]
[1]
  EC50: 0.13 µg/mL (≈ 0.236 µM)
[2]
  EC50: 0.35 µg/mL (≈ 0.636 µM)
[3]
  EC50: 0.57 µg/mL (≈ 1.04 µM)
[4]
  EC50: 0.73 µg/mL (≈ 1.33 µM)
[5]
  EC50: 0.07 µg/mL (≈ 0.127 µM)
[6]
  EC50: 0.12 µg/mL (≈ 0.218 µM)
[7]
  EC50: 0.16 µg/mL (≈ 0.291 µM)
[8]
  EC50: 0.13 µg/mL (≈ 0.236 µM)
[9]
  EC50: 0.49 µg/mL (≈ 0.89 µM)
[10]
  EC50: 0.42 µg/mL (≈ 0.763 µM)

## C[C@@H]1O[C@H](O[C@H]2CC[C@@]3(C(=O)O[C@@H]4O[C@H](CO)[C@@H](O)[C@H](O)[C@H]4O)[C@H](CC[C@@H]4[C@@H]3CC[C@]3(C)[C@@H](C5=CC(=O)OC5)CC[C@]43O)C2)[C@H](O)[C@H](O)[C@H]1O [ANTIAROSIDE F]
[1]
  EC50: 0.97 µg/mL (≈ 1.36 µM)
[2]
  EC50: 3.4 µg/mL (≈ 4.77 µM)
[3]
  EC50: 2.2 µg/mL (≈ 3.09 µM)
[4]
  EC50: 4.5 µg/mL (≈ 6.31 µM)
[5]
  EC50: 0.54 µg/mL (≈ 0.758 µM)
[6]
  EC50: 0.32 µg/mL (≈ 0.449 µM)
[7]
  EC50: 0.89 µg/mL (≈ 1.25 µM)
[8]
  EC50: 1.2 µg/mL (≈ 1.68 µM)
[9]
  EC50: 1.8 µg/mL (≈ 2.53 µM)
[10]
  EC50: 1.3 µg/mL (≈ 1.82 µM)

## C[C@H]1O[C@H](O[C@H]2CC[C@]3(C(=O)O)[C@H]4C[C@@H](O)[C@]5(C)[C@@H](C6=CC(=O)OC6)CC[C@]5(O)[C@@H]4CC[C@]3(O)C2)[C@H](O)[C@H](O)[C@H]1O [ANTIAROSIDE H]
[1]
  EC50: 1.4 µg/mL (≈ 2.4 µM)
[2]
  EC50: 2.5 µg/mL (≈ 4.29 µM)
[3]
  EC50: 7.1 µg/mL (≈ 12.2 µM)
[4]
  EC50: 7.3 µg/mL (≈ 12.5 µM)
[5]
  EC50: 0.76 µg/mL (≈ 1.3 µM)
[6]
  EC50: 1.3 µg/mL (≈ 2.23 µM)
[7]
  EC50: 1.8 µg/mL (≈ 3.09 µM)
[8]
  EC50: 1.5 µg/mL (≈ 2.57 µM)
[9]
  EC50: 5.9 µg/mL (≈ 10.1 µM)
[10]
  EC50: 3.1 µg/mL (≈ 5.32 µM)
